Assay outcomes from PubChem.
KCNQ1 inh – blocks the human KCNQ1 potassium channel; CHO-K1 KCNQ1, FluxOR thallium flux fluorescence; stronger effect = higher value; B-score at 10 µM; 1.3% of 310,000 active; AID 2642;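 active = compounds whose thallium flux B-score, printed positive for inhibition, exceeds three library SD while starting fluorescence stays within three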;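 also: channel opened by potassium depolarization with thallium stimulus after 20 min compound exposure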
KCNQ1 pot – human KCNQ1 channel potentiation or activation | CHO-K1 KCNQ1, thallium flux FluxOR fluorescence; stronger effect = higher value | B-score at 10 µM | 0.35% of 310,000 active;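 active = fluorescence ratio B-score, a plate-corrected score, at least three library SD, with initial intensity B-score within 5 SD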
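System: CHO-K1 cells stably expressing KCNQ1 / Medium: assay buffer for compound exposure, DMSO matched across wells / Reagent: thallium- and potassium-containing depolarizing buffer / Compound: one concentration, matched DMSO / Incubation: 20 min compound pretreatment at room temperature / Measured by: kinetic FluxOR fluorescence, 10 s baseline plus 110 s post-stimulus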
KCNK9 block – blocks the human KCNK9 two-pore domain potassium channel; Q9NPC2; HEK293 KCNK9, FluxOR thallium flux fluorescence; stronger effect = lower value; 1.2% of 310,000 active; B-score at 10 µM; AID 488922;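 active = ratio B-score over 3 SD below the library mean, with starting fluorescence within 5 SD of its mean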;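 also: negative B-score means less thallium flux so channel inhibition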
hERG protect – hERG (human) protection from proarrhythmic block. CHO-hERG, FluxOR thallium flux, dofetilide IC70 present. AID 1511. 0.51% of 310,000 active. Q12809. activation (rescue from dofetilide block), less the hit threshold, % at 10 µM;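 active = activation above the mean of controls blocked by dofetilide plus 5 SD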;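 also: thallium influx through hERG after potassium depolarization seen as dye fluorescence rise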
Kir21 inh – blocks the mouse Kir2.1 inward-rectifier potassium channel; HEK293-Kir2.1, FluxOR thallium flux fluorescence; stronger effect = lower value; B-score at 10 µM; 0.85% of 310,000 active; AID 1672;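 active = fluorescence ratio B-score at or below minus 3 SD of library scores, with starting-brightness B-score within 2 SD, cut at about -4.2 in these data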;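 also: channel flux triggered by added potassium and thallium sulfate stimulus; B-score of peak minus minimum fluorescence over baseline after thallium stimulus; more negative B-score means stronger Kir2.1 block with less thallium influx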
Target sequence (P35561 whole entry, looked up): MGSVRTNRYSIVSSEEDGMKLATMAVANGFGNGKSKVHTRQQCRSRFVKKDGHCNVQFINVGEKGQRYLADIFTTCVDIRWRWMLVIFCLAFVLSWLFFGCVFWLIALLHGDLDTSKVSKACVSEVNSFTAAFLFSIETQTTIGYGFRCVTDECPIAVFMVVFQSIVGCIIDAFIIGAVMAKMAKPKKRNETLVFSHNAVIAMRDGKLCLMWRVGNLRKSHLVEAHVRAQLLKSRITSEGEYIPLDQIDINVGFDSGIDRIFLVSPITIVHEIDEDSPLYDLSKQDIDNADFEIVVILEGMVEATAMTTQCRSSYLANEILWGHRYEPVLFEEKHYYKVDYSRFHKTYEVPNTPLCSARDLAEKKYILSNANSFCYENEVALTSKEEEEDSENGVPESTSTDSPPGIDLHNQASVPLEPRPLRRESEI
KCNK3 block – human KCNK3 channel inhibition, primary screen; B-score at 10 µM; AID 602410; CHO-KCNK3 thallium flux, FluxOR fluorescence; stronger effect = lower value; 0.84% of 340,000 active;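 active = B-score under library mean minus 4 SD, starting fluorescence ratio at most library mean plus 5 SD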;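 also: more negative B-score means stronger inhibition of thallium flux through KCNK3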
KCNQ1 block val – reconfirmed blocker of the human KCNQ1 potassium channel | shares compounds with KCNQ1 inh | KCNQ1 cell line, FluxOR thallium flux fluorescence | inhibition, % at 10 µM | 93% of 1,600 active;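 active = primary screen active, with duplicate mean exceeding buffer control mean plus 3 SD of buffer wells, cut at about 28% in these data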
CHO Tl flux – activity in parental CHO cells lacking KCNQ1 | shares compounds with KCNQ1 inh | parental CHO-K1, FluxOR thallium flux fluorescence ratio; stronger effect = lower value; zero means no signal rise above baseline | fluorescence ratio (Tl flux) at 10 µM | 21% of 1,600 active | AID 588366;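 active = mean of duplicate thallium-flux fluorescence ratios in parental host cells more than 5 SD below the buffer control mean, cut at about 0.38 in these data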;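 also: ratio is peak minus minimum fluorescence divided by baseline fluorescence; actives read low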
KCNQ1 APC inh – confirmation of human KCNQ1 potassium channel inhibitors by electrophysiology; shares compounds with KCNQ1 inh; KCNQ1-CHO cells, automated patch clamp current; calls only at 10 µM; 20% of 490 active; AID 624120;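 active = KCNQ1 current drop exceeding 3 SD of negative control wells, seen in both duplicate runs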;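 also: steady state current during a 2 s step from -80 to +40 mV; negative values mean current inhibition and positive values mean potentiation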
KCNQ2 inh – KCNQ1 inhibitor that also blocks rat KCNQ2 channel. shares compounds with KCNQ1 inh. KCNQ2 cells, FluxOR thallium flux fluorescence. AID 651746. 71% of 1,600 active. inhibition, % at 10 µM;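 active = mean percent inhibition of the KCNQ2 thallium signal more than 5 SD above the buffer-only control wells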;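 also: KCNQ2 expressed in CHO cells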
KCNQ1 KCNE1 spec – selectivity of KCNQ1 inhibitors: inhibition of human KCNQ1/KCNE1 channel. KCNQ1/KCNE1 cells, FluxOR thallium flux fluorescence. shares compounds with KCNQ1 inh. 77% of 1,600 active. AID 652147. inhibition, % at 10 µM;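 active = mean percent inhibition of duplicate wells above the buffer-only control mean plus 3 SD of those controls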
Each line names hits and unclear results; the compound was inactive in the other large screens (follow-up assays come after a bar, where shown). Compounds with a hit are over-represented: about 3.7% of the library has one in this group of screens.

O=C1N(Cc2cccc(Cl)c2)C[C@@H]2C[C@@H](c3cccn3-c3ccccn3)N3CCC[C@@]123	KCNQ1 inh 6 | KCNQ1 block val 65 | CHO Tl flux inactive | KCNQ2 inh 63% | KCNQ1 KCNE1 spec 46%
Cc1nn(-c2nc3ccccc3[nH]2)c(=O)c2ccccc12	none
CCN(CC(O)c1cccc(O)c1)C(=O)C12CC3CC(CC(C3)C1)C2 (configuration not stated)	KCNQ1 inh 6 | KCNQ1 block val 66 | CHO Tl flux inactive | KCNQ2 inh 77% | KCNQ1 KCNE1 spec 43%
Cc1ccc(S(=O)(=O)N2CCCc3cc(NC(=O)c4c(F)cccc4F)ccc32)cc1	KCNQ1 inh 7 | KCNQ1 block val 66 | CHO Tl flux inactive | KCNQ2 inh 85% | KCNQ1 KCNE1 spec 100%
Cc1cc(C(=O)CSc2nc3ccc(Cl)cc3[nH]2)c(C)n1CC1CCCO1 (configuration not stated)	KCNQ1 inh 8 | KCNQ1 block val 126 | CHO Tl flux inactive | KCNQ1 APC inh inactive | KCNQ2 inh 109% | KCNQ1 KCNE1 spec 121%
Cc1nc(N2CCC(C)CC2)c2c(C)c(C(=O)Nc3ccc(C)c(F)c3)sc2n1	KCNQ1 inh 7 | KCNQ1 block val 114 | CHO Tl flux inactive | KCNQ1 APC inh inactive | KCNQ2 inh 140% | KCNQ1 KCNE1 spec 64%
C(=C\c1ccccc1)/CN1CCN(c2ncnc3c2oc2ccccc23)CC1	KCNQ1 inh 7, KCNK3 block -13 | KCNQ1 block val 150 | CHO Tl flux 0.31 | KCNQ2 inh 135% | KCNQ1 KCNE1 spec 178%
CCCCNc1cc(C)nc(NCc2ccccc2)n1	KCNQ1 inh 10, Kir21 inh -12 | KCNQ1 block val 96 | CHO Tl flux inactive | KCNQ1 APC inh active | KCNQ2 inh inactive | KCNQ1 KCNE1 spec 77%
Cc1cccc(N2CCN(C(=O)c3noc4c3COc3ccc(C)cc3-4)CC2C)c1 (configuration not stated)	KCNQ1 inh 10 | KCNQ1 block val 88 | CHO Tl flux inactive | KCNQ2 inh 98% | KCNQ1 KCNE1 spec 112%
O=C(c1ccc2oc(CCCc3ccccc3)nc2c1)N1CCCC1	none
O=C(CSc1ncnc2sc3c(c12)CCC3)N1CCOCC1	none
Cc1nonc1C1CCCN1Cc1cn[nH]c1-c1ccc2c(c1)OCO2 (configuration not stated)	none
O=C(NCc1ccncc1)C(=O)Nc1nc(C23CC4CC(CC(C4)C2)C3)cs1	none
CNc1cc(C)c(C#N)c2nc3ccccc3n12	none
Fc1cccc(Cl)c1CNc1ccc(N2CCCC2)cc1	KCNQ1 inh 6 | KCNQ1 block val inactive | CHO Tl flux inactive | KCNQ2 inh 72% | KCNQ1 KCNE1 spec 40%
CCn1c(SCC(=O)NC2CCCC2)nnc1C(C)NC(=O)c1ccccc1Br (configuration not stated)	none
CCCS(=O)(=O)c1c(S(=O)(=O)CCC)c2c(N)cccn2c1C(=O)c1ccc(F)cc1	none
O=C(c1cc(COc2cccc(C(F)(F)F)c2)on1)N1CCC(c2ccncc2)CC1	KCNQ1 inh 12 | KCNQ1 block val 128 | CHO Tl flux inactive | KCNQ1 APC inh inactive | KCNQ2 inh 80% | KCNQ1 KCNE1 spec 106%
Cc1c(C)n(Cc2ccccc2)c2ccc(C(=O)NCCN3CCOCC3)cc12	none
Cc1ccc(N(Cc2ccccc2)C(=O)c2cccc(S(=O)(=O)N3CC(C)OC(C)C3)c2)cc1 (configuration not stated)	none
CCn1c(=O)c(C(=O)Nc2ccc(C)cc2C)c(O)c2ccccc21	none
